Source: PubChem BioAssay (several laboratories)
In the library only some 2.4% were active in any assay of this set; here they are far more common.
SENP1 inh: blocks the human SENP1 SUMO protease catalytic domain; Q9P0U3; recombinant SENP1 catalytic domain, CyPet-SUMO1-YPet FRET cleavage; inhibition, % at 10 µM; 360,000 tested, 0.21% active;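 active = inhibition at least 30% at 10 µM, raw YFP signal under a set limit, fluorescence ratio 0.5 to 1.5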
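Test system: hSENP1 catalytic domain, recombinant; Amount: 20 pM final SENP1 enzyme; Medium: Tris pH 8 buffer plus EDTA, NaCl, BME, BSA, NP40, catalase; Schedule: 50 min enzyme reaction, room temperature, light-protected; Technique: FRET fluorescence in CFP and YFP emission channels; Controls: no-enzyme wells low, DMSO-plus-enzyme wells high control.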
Myeloid diff 2: compounds promoting myeloid differentiation | calls only at 10 µM | 360,000 tested, 1% active | AID 624256 | ER-HoxA9 myeloid progenitors, lysozyme-GFP differentiation, flow cytometry;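 active = normalized GFP-positive differentiation at or above the plate's own cutoff, the solvent-only control mean plus 3 SD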;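 note: cells exposed to compound for four days before flow analysis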
DAGLB inh: blocks human DAGLB lipase activity. Q8NCG7. HEK293T DAGLB membrane lysate, EnzChek fluorogenic substrate. inhibition, % at 5.17 µM. 340,000 tested, 0.059% active; in the data active = inhibition above about 34%
MT1-MMP act inh: inhibitors of human MT1-MMP activation. P50281. HT1080 RFP-PRO-GFP cells, GFP/RFP ratio fluorescence, overnight; percent of plate control window, DMSO zero. GFP/RFP ratio change, % at 20 µM. 360,000 tested, 0.061% active;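 active = GFP/RFP ratio change of at least 30% with cell ATP level not reduced by more than half and red fluorescence within 50% of control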
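Assay system: HT1080 RFP-PRO-GFP cells | Dosing: 20 µM single dose, 1% DMSO | Incubation: Cells overnight before dosing, compound overnight, 37 °C, 5% CO2 | Evaluation: GFP/RFP fluorescence ratio | Control set: DMSO-only wells and HT1080 RFP-L50D-GFP cell wells as references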
NRP1-CendR mod: NRP-1/CendR interaction modulation. inhibition, % at 25 µM. FAM-RPARPAR peptide binding to NRP-1, fluorescence polarization. 360,000 tested, 0.85% active. O14786;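 active = inhibition or corrected inhibition above about 18%, plus a signal ratio from 0.5 to 1.5, limit read from the data, passing the limit was not always enough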
Target sequence (O14786 whole entry, looked up): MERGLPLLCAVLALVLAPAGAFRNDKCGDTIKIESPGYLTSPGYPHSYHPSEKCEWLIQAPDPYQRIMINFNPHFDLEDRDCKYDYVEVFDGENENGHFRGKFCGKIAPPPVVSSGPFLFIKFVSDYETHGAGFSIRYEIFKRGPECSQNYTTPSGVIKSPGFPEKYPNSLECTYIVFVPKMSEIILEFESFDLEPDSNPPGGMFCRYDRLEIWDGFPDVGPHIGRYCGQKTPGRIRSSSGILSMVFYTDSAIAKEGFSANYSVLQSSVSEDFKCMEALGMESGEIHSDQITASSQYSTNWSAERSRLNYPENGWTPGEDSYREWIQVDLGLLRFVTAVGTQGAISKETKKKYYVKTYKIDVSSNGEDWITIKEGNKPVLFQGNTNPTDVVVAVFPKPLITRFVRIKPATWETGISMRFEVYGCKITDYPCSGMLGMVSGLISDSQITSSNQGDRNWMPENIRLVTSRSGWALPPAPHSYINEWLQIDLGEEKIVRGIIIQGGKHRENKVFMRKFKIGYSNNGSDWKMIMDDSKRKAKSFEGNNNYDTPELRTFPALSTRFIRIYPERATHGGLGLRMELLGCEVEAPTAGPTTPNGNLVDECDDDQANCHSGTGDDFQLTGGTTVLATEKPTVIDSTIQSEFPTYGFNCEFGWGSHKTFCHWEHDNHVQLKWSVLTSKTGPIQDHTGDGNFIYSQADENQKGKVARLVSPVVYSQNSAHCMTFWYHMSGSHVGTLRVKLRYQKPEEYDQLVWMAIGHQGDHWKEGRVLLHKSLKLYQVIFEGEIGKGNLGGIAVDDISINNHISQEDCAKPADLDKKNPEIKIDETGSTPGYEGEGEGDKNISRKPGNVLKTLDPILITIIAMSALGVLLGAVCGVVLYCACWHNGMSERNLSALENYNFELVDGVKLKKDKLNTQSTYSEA
MIN6 prolif: induces beta-cell replication in MIN6 cells; MIN6 cells proliferation, ATPlite luminescence, 48 h; cells starved in 0.2% serum; 100% = growth in 10% serum; proliferation, % at 10 µM; 330,000 tested, 0.29% active; AID 2380;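 active = compounds whose signal lies at least 3.5 SD above the mean of all wells on their plate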
Each line names hits and unclear results; the compound was inactive in the other large screens.

COc1ccc(CN2CCN(C(=O)CCC(=O)c3ccc(C)s3)CC2)cc1OC	none
COc1cccc(CNC(=O)CSc2nc3c(oc4ccccc43)c(=O)n2CC2CCCO2)c1 (stereo unspecified)	none
COc1ccc(C(=O)Nc2nc3ccc(S(C)(=O)=O)cc3s2)cc1OC	none
Cc1nc(Sc2ccccc2)c(C#N)c(C)c1[N+](=O)[O-]	none
CC1=C(C(=O)N2CCCCCC2)CC(CC(=O)NCCN2CCOCC2)C(=O)N1Cc1ccccc1 (stereo unspecified)	NRP1-CendR mod 29 (no result: DAGLB inh, MIN6 prolif)
Cc1ccccc1NC(=O)Cc1nc(COC(=O)c2cc(Cl)ccc2O)cs1	none
CCN(CC)c1ccc(/C=C2/SC(=O)N(C(C)C)C2=O)o1	Myeloid diff 2 active (no result: MIN6 prolif)
Nc1nc(-c2ccccc2)c(-c2ccccc2)s1	none
O=C(NCc1ccc(F)cc1)C(c1ccccc1)N(C(=O)c1csnn1)c1ccccc1 (stereo unspecified)	none
CC(C)CC(NC(N)=O)C(=O)NCc1ccccc1Cl (stereo unspecified)	Myeloid diff 2 active
CCCNC(=O)C1(C)CCCN(C(=O)c2ccc3snnc3c2)C1 (stereo unspecified)	none (no result: DAGLB inh, MIN6 prolif)
CNC(=O)/C(C#N)=C/c1c(N2CCCCCC2)nc2ccccn2c1=O	Myeloid diff 2 active
CN(C)c1cc[n+](Cc2c(Cl)cccc2Cl)cc1	Myeloid diff 2 active
CCCSc1ccc(C(=O)Nc2ccc(Cl)cc2)cn1	NRP1-CendR mod 28
CCn1nc(C(=O)OCC(=O)NCCN2C(=O)CSC2=O)c2ccccc2c1=O	NRP1-CendR mod 38
Cc1ccccc1C1=NC(c2ccc(F)cc2F)ON1 (stereo unspecified)	NRP1-CendR mod 22
COc1ccc(CS(=O)(=O)CC(C)(O)c2ccc(Cl)cc2)cc1 (stereo unspecified)	none (no result: Myeloid diff 2)
OC(CN1CCN(Cc2ccccc2)CC1)Cn1c2ccccc2c2ccccc21 (stereo unspecified)	none
CCOc1nc(N2CCOCC2)nc(N2CCOCC2)n1	Myeloid diff 2 active
Cc1nc2ccccc2n1CC(O)Cn1c2ccccc2c2ccccc21 (stereo unspecified)	Myeloid diff 2 active
O=C(Nc1cccc(F)c1)c1ccccc1-c1ccccc1	Myeloid diff 2 inconclusive
COC(=O)CN1C(=O)C(O)(CC(=O)c2ccc(C)o2)c2ccccc21 (stereo unspecified)	NRP1-CendR mod 32
COC(=O)c1c(NC(=O)c2ccc(OC(C)C)cc2)sc2c1CC(C)(C)NC2(C)C	Myeloid diff 2 active (no result: MT1-MMP act inh)
Cc1ccc(F)cc1C(=O)N1CCCCC1c1cc(C(=O)NCc2ccccc2)no1 (stereo unspecified)	NRP1-CendR mod 22 (no result: DAGLB inh, MIN6 prolif)
Cc1ccc(C2(C)NC(=O)N(CC(=O)N3CCN(S(=O)(=O)c4ccc(Cl)s4)CC3)C2=O)cc1 (stereo unspecified)	none
CC(=O)N(/N=C1\Sc2ccccc2C1=O)c1ccc(C)cc1C	Myeloid diff 2 active
O=C(Nc1ccccc1C(=O)N1CCOCC1)c1cc2ccccc2o1	NRP1-CendR mod 22
O=C(NCc1ccco1)C1CCN(S(=O)(=O)c2cccc([N+](=O)[O-])c2)CC1	NRP1-CendR mod 28
CCOC1=C2[C@H](c3ccccc3)N(S(=O)(=O)c3ccccc3)C[C@H]2n2c(=O)n(-c3ccccc3)c(=O)n2C1	none (no result: DAGLB inh, MIN6 prolif)
Cc1csc2c(=O)sc(NC(=O)c3cccs3)nc12	none (no result: DAGLB inh)
COc1ccc(CCNc2ccc(C(CC(N)=O)NC(=O)c3ccccc3)cc2[N+](=O)[O-])cc1 (stereo unspecified)	Myeloid diff 2 active
CCCCc1n[nH]c(=S)n1Cc1ccc(C)cc1	NRP1-CendR mod 27
Cn1c(O)c(N=Nc2ccccc2)c2ccccc21	none
CNC(=S)NNC(=O)c1ccc(=O)n(Cc2cccc(C(F)(F)F)c2)c1	none (no result: DAGLB inh)
Cc1ccccc1N1CCN(C2CCCN(C(=O)CCC(F)(F)F)C2)CC1 (stereo unspecified)	none
C#CCOCCOCCOCCNc1nc(N2CCN(C(=O)[C@H](CCCCN)n3cc(CN)nn3)CC2)nc(N2CCN(C(=O)[C@H](CCCCN)n3cc(CN)nn3)CC2)n1	NRP1-CendR mod 32.1
CCC(C)Nc1nc(OCC(F)(F)F)nc(OCC(F)(F)F)n1 (stereo unspecified)	none
C/C(N)=C(/C#N)C(=O)CSc1nc2cc(Cl)ccc2s1	none
O=C(CN1c2ccccc2S(=O)(=O)c2ccccc21)NCc1ccc(F)cc1	none
S=C(NCc1ccccc1)NC1CCCCC1	Myeloid diff 2 active
CC1(C)Cc2nc3sc4c(SCC(=O)NCc5ccccc5)ncnc4c3cc2CO1	Myeloid diff 2 active
Cc1cc(O)ccc1C1(c2ccc(O)cc2C)OC(=O)c2ccccc21	none
CC(C)CN1Cc2ccccc2Oc2cc(Br)ccc2S1(=O)=O	none (no result: MIN6 prolif)
CCc1cc(C(=O)OC)c(NC(=O)CN2CCN(C(=O)c3ccco3)CC2)s1	NRP1-CendR mod 26
COc1ccc(C(=O)NC(C)c2ccccc2)cc1Br (stereo unspecified)	Myeloid diff 2 active
C/C(=N\Nc1ccccc1Cl)c1ccc(-n2ccnc2)cc1	Myeloid diff 2 active
N=c1c2c(n(Cc3cccc(Cl)c3)c3c1CCC3)CCCC2	none (no result: Myeloid diff 2)
Cc1ccc(F)c(S(=O)(=O)NC(=O)C2(C)CCN2C(=O)Cc2cc(F)ccc2F)c1 (stereo unspecified)	none (no result: DAGLB inh, MIN6 prolif)
COc1cccc(-c2ncc3ccccc3c2COC(=O)c2cccc(Br)c2)c1	none
O=C(NCCc1ccccc1)c1cccc(NC(=O)C2CC2)c1	Myeloid diff 2 active (no result: MIN6 prolif)
Cn1c(N=Cc2ccc([N+](=O)[O-])cc2)c(N)c(=O)n(C)c1=O	none (no result: MIN6 prolif)
COc1ccc(Nc2nc3c(C)cccc3cc2C#N)cc1	NRP1-CendR mod 38
Clc1ccc(SCCn2ccnc2)cc1	none
COC(=O)CN1C(=O)C(O)(CC(=O)c2ccccc2)c2ccccc21 (stereo unspecified)	none
COC(=O)CC1C(=O)NCCN1C(=O)CSc1nc2cc(Cl)ccc2o1 (stereo unspecified)	none
CN1CC(=O)N2Cc3[nH]c4ccccc4c3C[C@H]2C1=O	none
CCOc1cccc(Nc2ccc([N+](=O)[O-])cn2)c1	none
O=C(NCCN1CCOCC1)C12CC3CC(C1)CC(c1ccccc1)(C3)C2	NRP1-CendR mod 44
OCc1ccccc1OCCCOc1cccc2cccnc12	NRP1-CendR mod 33
O=C(CC1SC2=NCCN2C1=O)Nc1ccc(Br)cc1 (stereo unspecified)	none
